Reference: ChEMBL document CHEMBL5113516, “2-(Fluoromethoxy)-4'-(S-methanesulfonimidoyl)-1,1'-biphenyl (UCM-1306), an Orally Bioavailable Positive Allosteric Modulator of the Human Dopamine D1 Receptor for Parkinson's Disease” (J Med Chem, 2022)
Activity calls are given as the source filed them. No cut-off for these calls is given here.

What was measured:
[1] = biological target: D(1A) dopamine receptor (Homo sapiens) (UniProt P21728); experiment: Positive allosteric modulation of D1R expressed in human SK-N-MC cells assessed as potentiation of DA-induced cAMP production pretreated with compound for 15 mins followed by dopamine addition measured after 15 mins by HTRF assay relative to control; assay type: functional, cell-based; conditions: dose 0.1-10 µM, time 30.0 min
Chain of D(1A) dopamine receptor (Homo sapiens) (P21728 whole entry): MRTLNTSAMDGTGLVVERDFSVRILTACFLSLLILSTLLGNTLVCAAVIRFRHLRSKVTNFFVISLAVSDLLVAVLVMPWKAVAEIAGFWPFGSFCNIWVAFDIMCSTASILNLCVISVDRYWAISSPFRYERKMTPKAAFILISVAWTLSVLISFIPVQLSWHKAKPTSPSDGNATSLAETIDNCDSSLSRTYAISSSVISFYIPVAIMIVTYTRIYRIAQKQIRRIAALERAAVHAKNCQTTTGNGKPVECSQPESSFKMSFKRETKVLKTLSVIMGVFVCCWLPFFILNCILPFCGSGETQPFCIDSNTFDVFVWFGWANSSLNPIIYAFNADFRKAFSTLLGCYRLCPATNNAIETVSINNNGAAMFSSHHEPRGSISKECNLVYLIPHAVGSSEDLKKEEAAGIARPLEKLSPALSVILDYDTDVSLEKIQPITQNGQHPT
Outline: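 Human SK-N-MC neuroblastoma cells with endogenous D1R, seeded at 1×10^4 cells/well in Opti-MEM with 500 μM IBMX. Preincubated with 10 μM compound for 15 min at 25 °C, then dopamine concentration–response for 15 min at 25 °C. Lysed and cAMP read by HTRF. Change in dopamine Emax used; >20% potentiation taken as a potential PAM.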

[2] = tested on: Mus musculus; experiment: Anti-parkinson activity in reserpine induced C57BL/6 mouse model assessed as decrease in locomotion at 100 to 400 mg/kg, ip measured for 60 mins; assay type: functional, organism-based; conditions: dose 100-400 mg/kg
Outline: (§1)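 Male C57BL/6 mice (22–25 g), n = 10/group, given reserpine 2.5 mg/kg sc (DMSO/saline). 20 h later dosed with vehicle or 30 mg/kg po (5% NMP + 5% solutol HS-15 + 90% saline), and/or L-DOPA 100 or 400 mg/kg ip plus carbidopa 100 mg/kg ip 30 min before recording. Placed in cage 15 min after the po dose. Total distance travelled over 60 min by video tracking.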

[3] = tested on: Mus musculus; experiment: Cognitive enhancing effect in C57BL/6J mouse assessed as ratio of novel to familiar at 1 mg/kg, ip by novel object recognition test; assay type: functional, organism-based; conditions: time 24-96 hrs
Outline: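 Three-month-old male C57BL/6J mice, 8 per condition. After 5 min habituation to an empty 40 cm open field, given 1 mg/kg ip or vehicle (0.9% NaCl). 20 min later, 10 min acquisition with two identical objects. Later 10 min test sessions at 24 and 96 h. Nose/forepaw exploration scored. Discrimination ratio = (novel − familiar)/total exploration time.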

[4] = Ratio of drug concentration in brain to plasma in BALB/c mouse plasma at 5 mg/kg, po administered as single dose measured 0.5 to 4 hrs; assay type: ADME, organism-based; conditions: time 0.5-4 hrs
Outline: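 Male BALB/c mice given a single oral dose of 5 mg/kg. Plasma, brain and CSF levels measured over time. Brain-to-plasma concentration ratios calculated between 0.5 and 4 h.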

[5] = tested on: Mus musculus; experiment: Anti-parkinson activity in reserpine induced C57BL/6 mouse model assessed as decrease in locomotion at 30 mg/kg, po measured for 60 mins; assay type: functional, organism-based; outline: as §1
[6] = Toxicity in cocaine-induced hyperactive C57BL/6 mouse model assessed as hyperlocomotion at 1 mg/kg, ip pretreated for 15 mins followed by cocaine addition measured after 15 mins; assay type: organism-based; conditions: in vivo, 0.5 h, time 30 min
Outline: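 Three-month-old male C57BL/6J mice, 8 per group, habituated to injections for 5 days. Given 1 mg/kg ip in sterile saline (20 mL/kg) 15 min before cocaine 20 mg/kg sc. Placed in a 50 cm open field 5 min after cocaine. Horizontal locomotion (total distance, cm) video-tracked in 2 min blocks over 30 min.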

[7] = filed as positive allosteric modulator

Row | Compound | Emax [1] | also measured
1 | O=Cc1ccc(-c2cccc(OC(F)F)c2)cc1 | 37% | –
2 | CC(=O)c1ccc(-c2ccccc2OCF)cc1 | 11% | –
3 | NC(=O)c1ccc(-c2ccccc2OCF)cc1 | 16% | –
4 | O=Cc1ccc(-c2ccccc2OC(F)F)cc1 | – | Emax [1, 7]: 45%
5 | N[C@@H](Cc1ccc(O)c(O)c1)C(=O)O | – | Activity [2]: Active
6 | CN=S(C)(=O)c1ccc(-c2ccccc2OCF)cc1 (centres undefined) | 30% | –
7 | CS(=N)(=O)c1ccc(-c2ncccc2OCF)cc1 (centres undefined) | 1% | –
8 | O=Cc1cccc(-c2ccccc2OC(F)F)c1 | 12% | –
9 | CS(=N)(=O)c1ccc(-c2ccccc2OCF)cc1 (racemic) | – | Activity [3]: Active; Kp [4]: 0.55; Activity [2]: Active; Activity [5]: Active; Activity [6]: Non-Toxic; Emax [1, 7]: 55%
10 | O=Cc1ccc(-c2ccc(OCF)cc2)cc1 | 29% | –
11 | COC(=O)c1ccc(-c2ccccc2OCF)cc1 | 28% | –
12 | O=Cc1ccc(-c2ccccc2SCF)cc1 | 14% | –
13 | O=Cc1ccc(-c2ccccc2SC(F)F)cc1 | – | Emax [1, 7]: 44%
14 | C[S+]([O-])c1ccc(-c2ccccc2OCF)cc1 (racemic) | – | Emax [1, 7]: 60%
15 | CCS(=N)(=O)c1ccc(-c2ccccc2OCF)cc1 (centres undefined) | – | Emax [1, 7]: 54%
16 | CS(=N)(=O)c1ccc(-c2ccccc2OCF)cc1Cl (centres undefined) | 12% | –

The next lines start with results.

Row | Emax [1] | Compound | also measured
17 | 16% | CC[S+]([O-])c1ccc(-c2ccccc2OCF)cc1 (centres undefined) | –
18 | 38% | CNS(=O)(=O)c1ccc(-c2ccccc2OCF)cc1 | –
19 | 25% | O=Cc1ccc(-c2cccc(OCF)c2)cc1 | –
20 | 7% | O=C(O)c1ccc(-c2ccccc2OCF)cc1 | –
21 | 20% | CS(=N)(=O)c1ccc(-c2ccccc2OCF)c(Cl)c1 (centres undefined) | –
22 | 35% | O=Cc1ccc(-c2ccc(OC(F)F)cc2)cc1 | –
23 | 23% | O=Cc1cccc(-c2ccccc2OCF)c1 | –
24 | 31% | NS(=O)(=O)c1ccc(-c2ccccc2OCF)cc1 | –
